pIC50: −log10 of the molar value. Calls of active or inactive are those of the source. No cut-off for these calls is given here.
Tests used:
Rattus norvegicus [1] = assay: Oral antiallergy activity in the passive foot anaphylaxis (PFA) model of rat, at a dose of 1.0 (mg/kg); type: functional, organism-based
Rattus norvegicus [2] = assay: Oral antiallergy activity in the passive foot anaphylaxis (PFA) model of rat, at a dose of 0.5 (mg/kg); Activity between positive and negative control groups; type: functional, organism-based
Rattus norvegicus [3] = assay: Oral antiallergy activity in the passive foot anaphylaxis (PFA) model of rat, at a dose of 3.16 (mg/kg); Activity between positive and negative control groups; type: functional, organism-based
Cavia porcellus [4] = species on record: Cavia porcellus; assay: Oral antiallergy activity in the guinea pig anaphylaxis (GPA) model, at a pretreatment time of 1 h; type: functional; details: read-out: PD50
Summary of the method: (§1)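 Fasted, sensitized Dunkin-Hartley guinea pigs, randomized into control (N = 8) and test (N = 4) groups, dosed by gavage at 10 mL/kg in 0.5% Tween 80 in water; theophylline 100 mg/kg po as reference. At the stated pretreatment time, each animal was exposed to aerosolized 1% (w/v) egg albumin at 10 L air/min for up to 5 min. Protection meant no collapse within 5 min. PD50 was calculated by Litchfield–Wilcoxon.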

Histamine H1 receptor [5] = biological target: T1, Histamine H1 receptor (Cavia porcellus, UniProt P31389); assay: Inhibitory activity against Tritiated [3H]- mepyramine binding to histamine H1 receptor in guinea pig cerebral cortex; type: tissue-based
Summary of the method: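 Guinea pig (Dunkin-Hartley) cerebral cortex homogenized in cold 50 mM Na-K phosphate pH 7.5, centrifuged at 48000g three times, resuspended 30 mL buffer/g tissue. Six concentrations (1e-5 to 1e-10 M) run in triplicate. IC50 derived by regression of logit % control binding vs log concentration.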

Rattus norvegicus [6] = assay: Oral antiallergy activity in the passive foot anaphylaxis (PFA) model of rat, at a dose of 3.16 (mg/kg); Activity equal to positive control group; type: functional, organism-based
Cavia porcellus [7] = species on record: Cavia porcellus; assay: Oral antiallergy activity in the guinea pig anaphylaxis (GPA) model, at a pretreatment time of 24 h; type: functional; details: read-out: PD50; summary of the method: as §1
Cavia porcellus [8] = species on record: Cavia porcellus; assay: Oral antiallergy activity in the guinea pig anaphylaxis (GPA) model of, at a pretreatment time of 5 h; type: functional; details: read-out: PD50; summary of the method: as §1
Rattus norvegicus [9] = assay: Oral antiallergy activity in the passive foot anaphylaxis (PFA) model of rat, at a dose of 1.0 (mg/kg); not significantly different from negative control group; type: functional, organism-based
Rattus norvegicus [10] = assay: Oral antiallergy activity in the passive foot anaphylaxis (PFA) model of rat, at a dose of 10 (mg/kg); Activity greater than positive control group; type: functional, organism-based
Cavia porcellus [11] = species on record: Cavia porcellus; assay: Oral antiallergy activity in the guinea pig anaphylaxis (GPA) model of, at a pretreatment time of 6 h; type: functional; details: read-out: PD50; summary of the method: as §1
Rattus norvegicus [12] = assay: Oral antiallergy activity in the passive foot anaphylaxis (PFA) model of rat, at a dose of 10 (mg/kg); not significantly different from negative control group; type: functional, organism-based
Rattus norvegicus [13] = assay: Oral antiallergy activity in the passive foot anaphylaxis (PFA) model of rat, at a dose of 1.0 (mg/kg); Activity between positive and negative control groups; type: functional, organism-based
Rattus norvegicus [14] = assay: Oral antiallergy activity in the passive foot anaphylaxis (PFA) model of rat, at a dose of 0.5 (mg/kg); not significantly different from negative control group; type: functional, organism-based
Cavia porcellus [15] = species on record: Cavia porcellus; assay: Oal antiallergy activity in the guinea pig anaphylaxis (GPA) model, at a pretreatment time of 24 h; type: functional; details: read-out: PD50; summary of the method: as §1
Cavia porcellus [16] = species on record: Cavia porcellus; assay: Oal antiallergy activity in the guinea pig anaphylaxis (GPA) model of, at a pretreatment time of 5 h; type: functional; details: read-out: PD50; summary of the method: as §1
Histamine H1 receptor [17] = biological target: T1, Histamine H1 receptor; assay: Inhibitory activity against Tritiated [3H]- mepyramine binding to Histamine H1 receptor in guinea pig cerebral cortex; type: tissue-based
Summary of the method: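 Guinea pig (Dunkin-Hartley) cerebral cortex homogenised in cold 50 mM Na-K phosphate pH 7.5, washed by repeated 48000g spins, membranes resuspended at 30 mL buffer/g wet tissue. Incubated with 1.5 nM (final) [3H]mepyramine for 20 min at 25 °C. Stopped by cold-buffer washing and GF/B filtration, then scintillation counting. Six concentrations (1e-5 to 1e-10 M) in triplicate. IC50 from regression of logit % control binding vs log concentration.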

Rattus norvegicus [18] = assay: Oral antiallergy activity in the passive foot anaphylaxis (PFA) model of rat, at a dose of 3.16 (mg/kg); Activity greater than positive control group; type: functional, organism-based
Rattus norvegicus [19] = assay: Oral antiallergy activity in the passive foot anaphylaxis (PFA) model of rat, at a dose of 1.0 (mg/kg);not significantly different from negative control group; type: functional, organism-based
Rattus norvegicus [20] = species on record: Rattus norvegicus; assay: Oral antiallergy activity in the passive foot anaphylaxis (PFA) model of rat, at a dose of 3.16; Activity equal to positive control group; type: functional, organism-based
Rattus norvegicus [21] = assay: Oral antiallergy activity in the passive foot anaphylaxis (PFA) model of rat, at a dose of 10 (mg/kg); Activity equal to positive control group; type: functional, organism-based
Rattus norvegicus [22] = assay: Oral antiallergy activity in the passive foot anaphylaxis (PFA) model of rat, at a dose of 10 (mg/kg); Not significantly different from negative control group; type: functional, organism-based
Rattus norvegicus [23] = assay: Oral antiallergy activity in the passive foot anaphylaxis (PFA) model of rat, at a dose of 3.16 (mg/kg); - indicates not significantly different from negative control group.; type: functional, organism-based

T1 sequence (P31389 whole entry): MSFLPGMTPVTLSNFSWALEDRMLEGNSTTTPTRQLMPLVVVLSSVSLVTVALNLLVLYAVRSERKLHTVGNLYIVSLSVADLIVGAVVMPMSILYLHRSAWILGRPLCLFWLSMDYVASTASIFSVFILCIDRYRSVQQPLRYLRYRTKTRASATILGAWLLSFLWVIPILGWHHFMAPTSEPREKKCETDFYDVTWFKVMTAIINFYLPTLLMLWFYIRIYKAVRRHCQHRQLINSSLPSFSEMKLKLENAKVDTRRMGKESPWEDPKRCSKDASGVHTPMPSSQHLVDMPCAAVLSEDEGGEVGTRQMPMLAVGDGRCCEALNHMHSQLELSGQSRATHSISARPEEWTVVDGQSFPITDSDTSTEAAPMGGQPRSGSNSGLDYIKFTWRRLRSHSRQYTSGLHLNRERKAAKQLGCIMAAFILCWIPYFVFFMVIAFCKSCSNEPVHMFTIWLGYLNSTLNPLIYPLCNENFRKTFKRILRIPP

O=C(O)c1ccc(OCCCN2CCC(C(O)(c3ccc(F)cc3)c3ccc(F)cc3)CC2)cc1
PFA (Rattus norvegicus [1]): Activity between positive and negative control groups
PFA (Rattus norvegicus [2]): Activity between positive and negative control groups
PFA (Rattus norvegicus [3]): Activity between positive and negative control groups

COc1cc(C(C)=O)ccc1OCCCN1CCC(C(O)(c2ccc(F)cc2)c2ccc(F)cc2)CC1
ED50 (Cavia porcellus [4]): 1.78 mg/kg
pIC50 (Histamine H1 receptor [5]): 8.10
PFA (Rattus norvegicus [6]): Active
ED50 (Cavia porcellus [7]): 0.78 mg/kg
ED50 (Cavia porcellus [8]): 0.18 mg/kg
PFA (Rattus norvegicus [9]): inactive
PFA (Rattus norvegicus [10]): Active

CC(C)(C)c1ccc(C(O)CCCN2CCC(C(O)(c3ccccc3)c3ccccc3)CC2)cc1 (centres undefined) [TERFENADINE]
ED50 (Cavia porcellus [4]): 1 mg/kg
ED50 (Cavia porcellus [11]): 3.2 mg/kg
PFA (Rattus norvegicus [12]): inactive

CCOC(=O)Nc1ccc(OCCCN2CCC(C(O)(c3ccc(F)cc3)c3ccc(F)cc3)CC2)cc1
PFA (Rattus norvegicus [6]): Activity equal to positive control group
PFA (Rattus norvegicus [9]): Activity equal to positive control group
PFA (Rattus norvegicus [10]): Activity equal to positive control group

COC(=O)CCc1ccc(OCCCN2CCC(C(O)(c3ccc(F)cc3)c3ccc(F)cc3)CC2)cc1
PFA (Rattus norvegicus [13]): Activity between positive and negative control groups
PFA (Rattus norvegicus [10]): Activity between positive and negative control groups
PFA (Rattus norvegicus [3]): Activity between positive and negative control groups
PFA (Rattus norvegicus [14]): Activity between positive and negative control groups

CC(C)Oc1ccccc1OCCCN1CCC(C(O)(c2ccc(F)cc2)c2ccc(F)cc2)CC1
PFA (Rattus norvegicus [13]): Activity between positive and negative control groups
PFA (Rattus norvegicus [3]): Activity between positive and negative control groups

O=c1[nH]c2ccccc2n1CCCN1CCN(C(c2ccccc2)c2ccccc2)CC1 [OXATOMIDE]
ED50 (Cavia porcellus [15]): 10 mg/kg
ED50 (Cavia porcellus [16]): 1 mg/kg
pIC50 (Histamine H1 receptor [17]): 8.05

COC(=O)c1ccc(OCCCN2CCC(C(O)(c3ccc(F)cc3)c3ccc(F)cc3)CC2)cc1
ED50 (Cavia porcellus [4]): 0.72 mg/kg
pIC50 (Histamine H1 receptor [5]): 7.20
PFA (Rattus norvegicus [18]): Active
ED50 (Cavia porcellus [7]): 2.04 mg/kg
ED50 (Cavia porcellus [8]): 0.32 mg/kg
PFA (Rattus norvegicus [13]): Weak activity
PFA (Rattus norvegicus [14]): inactive

CC(=O)c1ccc(OCCCN2CCC(C(O)(c3ccc(F)cc3)c3ccc(F)cc3)CC2)cc1
PFA (Rattus norvegicus [6]): Activity equal to positive control group
PFA (Rattus norvegicus [9]): Activity equal to positive control group
PFA (Rattus norvegicus [10]): Activity equal to positive control group

CC(=O)Nc1ccc(OCCCN2CCC(C(O)(c3ccc(F)cc3)c3ccc(F)cc3)CC2)cc1
PFA (Rattus norvegicus [6]): Activity equal to positive control group
PFA (Rattus norvegicus [9]): Activity equal to positive control group
PFA (Rattus norvegicus [10]): Activity equal to positive control group

CCC(=O)c1ccc(OCCCN2CCC(C(O)(c3ccc(F)cc3)c3ccc(F)cc3)CC2)cc1
PFA (Rattus norvegicus [6]): Activity equal to positive control group
PFA (Rattus norvegicus [9]): Activity equal to positive control group
PFA (Rattus norvegicus [10]): Activity equal to positive control group

CS(=O)(=O)Nc1ccc(OCCCN2CCC(C(O)(c3ccc(F)cc3)c3ccc(F)cc3)CC2)cc1
PFA (Rattus norvegicus [19]): Activity between positive and negative control groups
PFA (Rattus norvegicus [10]): Activity between positive and negative control groups
PFA (Rattus norvegicus [3]): Activity between positive and negative control groups

Cc1ccc(OCCCN2CCC(C(O)(c3ccc(F)cc3)c3ccc(F)cc3)CC2)cc1
PFA (Rattus norvegicus [20]): Activity equal to positive control group
PFA (Rattus norvegicus [21]): Activity equal to positive control group
PFA (Rattus norvegicus [9]): Activity equal to positive control group

COc1cc(C(C)=O)ccc1OCCCN1CCC(C(O)c2ccccc2)CC1 (centres undefined)
PFA (Rattus norvegicus [22]): Not significantly different from negative control group

CCOC(=O)c1ccc(OCCCN2CCC(C(O)(c3ccc(F)cc3)c3ccc(F)cc3)CC2)cc1.Cl
ED50 (Cavia porcellus [4]): 1 mg/kg
pIC50 (Histamine H1 receptor [5]): 6.02
PFA (Rattus norvegicus [18]): Active
ED50 (Cavia porcellus [7]): 0.37 mg/kg
ED50 (Cavia porcellus [8]): 0.44 mg/kg
PFA (Rattus norvegicus [13]): Weak activity
PFA (Rattus norvegicus [2]): Weak activity

COc1ccccc1OCCCN1CCC(C(O)(c2ccc(F)cc2)c2ccc(F)cc2)CC1
PFA (Rattus norvegicus [13]): Activity between positive and negative control groups
PFA (Rattus norvegicus [3]): Activity between positive and negative control groups

OC(c1ccc(F)cc1)(c1ccc(F)cc1)C1CCN(CCCCc2ccccc2)CC1
PFA (Rattus norvegicus [23]): Not significantly different from negative control group

O=C(O)CCc1ccc(OCCCN2CCC(C(O)(c3ccc(F)cc3)c3ccc(F)cc3)CC2)cc1
PFA (Rattus norvegicus [6]): Activity between positive and negative control groups
PFA (Rattus norvegicus [13]): Activity between positive and negative control groups
PFA (Rattus norvegicus [10]): Activity between positive and negative control groups
PFA (Rattus norvegicus [14]): Activity between positive and negative control groups

NC(=O)c1ccc(OCCCN2CCC(C(O)(c3ccc(F)cc3)c3ccc(F)cc3)CC2)cc1
PFA (Rattus norvegicus [13]): Activity between positive and negative control groups
PFA (Rattus norvegicus [10]): Activity between positive and negative control groups
PFA (Rattus norvegicus [3]): Activity between positive and negative control groups
PFA (Rattus norvegicus [14]): Activity between positive and negative control groups

COc1cc(C(C)=O)ccc1OCCCN1CCC(=C(c2ccccc2)c2ccccc2)CC1
PFA (Rattus norvegicus [6]): Activity equal to positive control group

COc1cc(C(C)=O)ccc1OCCCN1CCC(C(O)(c2ccccc2)c2ccccc2)CC1
ED50 (Cavia porcellus [4]): 0.57 mg/kg
pIC50 (Histamine H1 receptor [5]): 7.38
PFA (Rattus norvegicus [6]): Active
ED50 (Cavia porcellus [7]): 1.4 mg/kg
ED50 (Cavia porcellus [8]): 0.35 mg/kg
PFA (Rattus norvegicus [9]): inactive
PFA (Rattus norvegicus [10]): Active
